Reference: article PMC8428831 (Plant Biotechnology Journal, 2021)

Columns and labels:
CgS = target: T1, CgS (Arabidopsis thaliana, UniProt P55217); experiment: Micro Scale Thermophoresis; format: binding
T1 sequence (P55217 69-563): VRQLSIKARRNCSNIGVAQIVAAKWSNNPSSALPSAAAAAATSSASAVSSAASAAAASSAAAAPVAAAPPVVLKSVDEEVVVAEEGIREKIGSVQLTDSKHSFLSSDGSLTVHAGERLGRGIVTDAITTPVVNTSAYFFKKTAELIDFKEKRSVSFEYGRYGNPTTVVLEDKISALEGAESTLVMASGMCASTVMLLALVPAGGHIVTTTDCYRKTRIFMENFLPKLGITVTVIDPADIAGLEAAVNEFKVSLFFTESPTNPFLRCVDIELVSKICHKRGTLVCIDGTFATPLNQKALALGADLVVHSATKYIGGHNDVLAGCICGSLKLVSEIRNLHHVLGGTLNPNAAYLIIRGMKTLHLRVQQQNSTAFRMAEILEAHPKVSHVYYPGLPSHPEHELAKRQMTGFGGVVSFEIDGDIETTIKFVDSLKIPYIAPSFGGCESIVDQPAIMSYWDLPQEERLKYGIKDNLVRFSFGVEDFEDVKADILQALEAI
Summary of the method: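 Purified recombinant AtCgS labelled with an amine-reactive fluorophore, 100 nM per capillary. Incubated with a dilution series of test compound and measured by microscale thermophoresis (Monolith NT.115). Baseline normalised to the mean of the three lowest concentrations. Signal fitted to a single-site binding model to give Kd.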

[1] = tested on: methionine auxotroph E. coli transformed with AtCgS; format: cell-based; conditions: for Bacterial growth with external methionine / Bacterial growth without external methionine: 50 µM compound, M9 minimal media; for Bacterial growth with external methionine: methionine 40 mg/L; for Bacterial growth without external methionine: no methionine
Summary of the method: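 Methionine-auxotroph E. coli LE392 carrying pQE-30–AtCgS grown in M9 minimal medium with IPTG, with or without 40 mg/L methionine. Test compound at 50 µM final, or a concentration series, from a 50 mM DMSO stock; DMSO-only controls (0.1%). OD600 read every 20 min for about 1000 min at 37 °C with orbital shaking. Curve slopes from a linear fit; slope ratio versus DMSO, in duplicate.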

Row | Compound | Kd (CgS) [µM] | Bacterial growth with external methionine [1] | Bacterial growth without external methionine [1] | Bacterial growth curves, dose–response without external methionine ([1]; variable concentrations, M9, no methionine) | Bacterial growth curves, dose–response with external methionine ([1]; variable concentrations, M9, with methionine)
1 | Cc1cc(O)nc(-c2cccc(NC(=O)c3c(O)cccc3F)c2)n1 [CGSI‐1, 2‐fluoro‐6‐hydroxy‐N‐(3‐(4‐hydroxy‐6‐methylpyrimidin‐2‐yl)phenyl)benzamide] | 29.4 | not active in its presence | active in the absence of methionine | clear dose–response behaviour | no effect
2 | C#CCC(N)C(=O)O (stereo not shown) [PAG, propargyl‐glycine, reference compound] | – | the cells grew in the presence of PAG | significantly inhibits cell growth | – | –
